From PubChem BioAssay
This is a sample that favours compounds with a hit; in the whole collection about 1.5% have one here.
NR2E3 ag-1: activates human photoreceptor nuclear receptor NR2E3. inhibition of corepressor binding, % at 4.78 µM. GST-NR2E3/biotin-RetCOR TR-FRET, 1536-well. 0.12% of 320,000 active. AID 2300. Q9Y5X4;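 active = percent inhibition above the cutoff of mean plus 3 SD of all tested compounds, set per screening campaign, cut at about 20% in these data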;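 also: 0% = DMSO wells and 100% = biotin wells as full block of FRET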
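Material – GST-tagged NR2E3 plus biotinylated RetCOR corepressor · Quantity – NR2E3 fusion 1.35 nM · Times – 5 h incubation at 4 °C · Medium – pH 7.5 Tris-based buffer · Technique – TR-FRET, Eu(K)-anti-GST donor, streptavidin-D2 acceptor, ex 340, em 617/671 nm · Benchmarks – high control biotin, low control 0.6% DMSO · Format – 1536-well plates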
NR2E3 ag-2: agonists of human NR2E3 nuclear receptor | AID 602229 | CHO-S Gal4-NCOR/VP16-NR2E3 two-hybrid, luciferase | inhibition of corepressor binding, % at 3.98 µM | 0.35% of 360,000 active | Q9Y5X4;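 active = inhibition above the mean of all tested compounds plus 3 SD, cut at about 70% in these data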;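 also: 0% = DMSO with NR2E3 transfected cells and 100% = cells lacking NR2E3 construct; higher means lower luciferase signal from less NR2E3 corepressor binding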
PG9 binder: binds the HIV-1 gp120 antibody PG9 | 0.43% of 360,000 active | inhibition, % at 6.7 µM | TR-FRET gp120-PG9 antibody binding | AID 624416; in the data active = inhibition above about 8.5%
NR1D1 modulator: modulators of human Rev-erb alpha DNA binding. Rev-erbα–FITC-DNA binding, fluorescence polarization, 90 min. activity, % at 10 µM. 0.79% of 370,000 active;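 active = activity above about 14%, limit read from the data; passing the limit was not always enough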;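 also: 0% = DMSO wells with 35 nM protein and 100% = DMSO wells with 750 nM protein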
Target sequence (P20393 whole entry, looked up): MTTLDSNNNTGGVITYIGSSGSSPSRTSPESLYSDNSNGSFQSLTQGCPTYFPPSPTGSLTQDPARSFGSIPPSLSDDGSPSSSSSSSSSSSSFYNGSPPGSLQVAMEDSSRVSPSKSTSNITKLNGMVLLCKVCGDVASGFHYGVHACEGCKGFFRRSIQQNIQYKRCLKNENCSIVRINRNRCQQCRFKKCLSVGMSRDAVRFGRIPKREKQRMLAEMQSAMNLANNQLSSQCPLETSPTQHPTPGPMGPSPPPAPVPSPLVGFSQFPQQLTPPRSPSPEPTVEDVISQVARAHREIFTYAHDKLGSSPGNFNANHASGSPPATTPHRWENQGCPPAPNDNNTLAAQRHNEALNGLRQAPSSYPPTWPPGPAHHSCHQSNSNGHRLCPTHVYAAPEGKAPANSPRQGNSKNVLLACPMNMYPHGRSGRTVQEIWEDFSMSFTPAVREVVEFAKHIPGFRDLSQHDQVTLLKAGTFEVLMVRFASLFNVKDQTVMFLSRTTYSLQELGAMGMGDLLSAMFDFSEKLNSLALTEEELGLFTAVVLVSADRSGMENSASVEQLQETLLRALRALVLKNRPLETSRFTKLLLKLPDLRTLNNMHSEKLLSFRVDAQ
NR2E3 ag conf: confirmation of human NR2E3 agonists; shares compounds with NR2E3 ag-2; AID 624378; 51% of 2,300 active; inhibition, % at 3.98 µM; CHO-S mammalian two-hybrid NR2E3-NCOR, luciferase luminescence;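 active = average inhibition above a cutoff equal to the mean inhibition of all tested compounds plus one SD, cut at about 70% in these data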;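 also: 0% = DMSO in NR2E3 cells and 100% = DMSO in cells lacking NR2E3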
GAL4-VP16 luc: GAL4-VP16 reporter inhibition in NR2E3 agonist counterscreen | 29% of 2,300 active | AID 624379 | shares compounds with NR2E3 ag-2 | inhibition, % at 3.98 µM | CHO-S GAL4-VP16 luciferase reporter, luminescence;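 active = mean inhibition above a cutoff equal to the average over all tested compounds plus one standard deviation, cut at about 70% in these data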;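 also: luciferase from a UAS reporter driven by GAL4-VP16 transactivation; 0% = DMSO with VP16-transfected cells and 100% = DMSO with cells lacking VP16; higher means less reporter light so more repression of VP16 activity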
Active calls of the source: *; . = no result given.

SMILES | NR2E3 ag-1 | NR2E3 ag-2 | PG9 binder | NR1D1 modulator | NR2E3 ag conf | GAL4-VP16 luc
CCC(=O)NC(c1cccs1)c1cc([N+](=O)[O-])c2cccnc2c1O (stereo not given) | 0 | 63 | 0 | 5 | 94* | 51
COc1ccc(S[C@]2(C(=O)NCCc3ccccc3)CC(=O)N[C@@H]2c2ccc(OC)cc2)cc1 | . | . | . | 6 | . | .
Cc1cnc(NC(=O)CCCc2nc3ccccc3s2)s1 | 8 | 109* | 2 | -3 | 98* | 23
COc1ccc(-c2ccc(C#N)c(SCC(=O)NCCc3ccccc3)n2)cc1OC | -3 | 0 | . | . | . | .
CC(C)c1cc(C(=O)N(C2CCCCC2)C2CCCCC2)no1 | . | . | . | -4 | . | .
CCOc1ccc(NC(=O)NC2CC(=O)N(c3ccc(OC)cc3)C2)cc1 (stereo not given) | 1 | 20 | -1 | 0 | . | .
CN(C)c1ccc(C(=O)c2ccccc2C(=O)O)c(O)c1 | 1 | -23 | -1 | -3 | . | .
O=C(NCc1ccccn1)C1Nc2ccc(C(F)(F)F)cc2C2C=CCC12 (stereo not given) | 2 | 97* | 1 | -1 | -8 | 21
COCC1CCCCN1C(=O)c1cc(COc2ccc3ncccc3c2)on1 (stereo not given) | 6 | 104* | -2 | 7 | 91* | 76*
C/C(=N\NC(=S)NCCc1ccccc1)c1ccc(O)cc1O | 0 | 78* | -2 | 1 | -17 | 8
Cc1nc(NCc2ccco2)c2c(C)c(C)sc2n1 | 5 | 97* | -1 | 6 | 95* | 68
COc1ccc(NS(=O)(=O)c2cccc(NC(=O)c3ccc(Cl)nc3)c2)cc1 | 5 | 83* | 1 | -4 | 84* | 78*
OC(c1ccc(Cl)c(F)c1)c1ncc(-c2cccc(F)c2)[nH]1 (stereo not given) | . | 73* | 1 | -4 | 66 | 47
O=C(Nc1ccc(Cl)cc1Cl)O[C@@H]1CC[C@@]23CCCN2C(=O)CCC[C@H]3C1 | . | . | . | 3 | . | .
O=C(Nc1cccc(S(=O)(=O)Nc2ccc(Cl)cc2)c1)c1ccc(Cl)nc1 | 7 | 74* | 2 | 7 | 59 | 76*
Cc1nc2ccc(NS(=O)(=O)c3c(F)cc(F)cc3Br)cc2s1 | 2 | 75* | -1 | -1 | 72* | 62
O=C(CS(=O)Cc1ccco1)NC/C=C\COc1cc(CN2CCCCC2)ccn1 (stereo not given) | . | . | . | -4 | . | .
CCCC[C@@H](CC)COC(=O)/C=C/c1ccc(OC)cc1 | . | . | . | 4 | . | .
Cc1cccc(-n2ncc3c2CCCC3NC(=O)Cc2c(C)noc2C)c1C (stereo not given) | 0 | 60 | -3 | 0 | 54 | 57
COc1ccc(NS(=O)(=O)c2ccc(-n3cnnn3)cc2)cc1OC | -2 | 61 | -4 | 7 | -5 | 5
CCOc1ccc(/C(CCC(=O)O)=N/NC(=S)NCCc2ccccc2)cc1 | 1 | 53 | 1 | -1 | -4 | -2
O=C(Nc1ccccc1)Nc1nc2ncccn2c1-c1ccc(F)cc1 | . | . | . | 4 | . | .
COc1ccc(CNc2ncnc3c2[nH]c2ccccc23)cc1 | 1 | 57 | -1 | 0 | 89* | 72*
CC1=C2NC(N)=[N+](Cc3ccc4c(c3)OCO4)CC2n2c(=O)n(-c3ccccc3)c(=O)n2C1 (stereo not given) | . | . | . | -3 | . | .
O=C(NC1CCCCN(Cc2cccc(C(F)(F)F)c2)C1=O)c1ccc(F)c(F)c1 (stereo not given) | . | . | . | 5 | . | .
SMILES | NR2E3 ag-1 | NR2E3 ag-2 | PG9 binder | NR1D1 modulator | NR2E3 ag conf | GAL4-VP16 luc
O=C(Cc1ccc(-c2ccccc2)cc1)Nc1ccccn1 | 3 | 72* | 2 | 6 | 69 | -13
Cc1nc2ccc(S(=O)(=O)NCC(=O)N(C)Cc3ccccc3Cl)cc2s1 | . | . | . | -5 | . | .
CC1CCC2(CC1)CCC2NCc1ccc(Br)cc1 (stereo not given) | . | . | . | 0 | . | .
O=C(C1CC1)C1(C(=O)N2CCOCC2)CC(c2ccccn2)=NO1 (stereo not given) | . | . | . | 1 | . | .
CN1C(=O)CS(=O)c2ccc(C(=O)NCCC3=CCCCC3)cc21 (stereo not given) | 0 | 48 | 0 | -6 | 3 | 12
COC(=O)C1[C@H]2C[C@H]3c4[nH]c5ccccc5c4CCN3C[C@@H]2CC[C@@H]1O (stereo not given in full) | . | . | . | -3 | . | .
CCCN1CCN(C(=O)c2cc(COc3ccc4ncccc4c3)on2)CC1 | 2 | 61 | 0 | -4 | 44 | 68
O=C(CSc1nnc2ccccn12)Nc1ccc2c(c1)OCO2 | -2 | -12 | -1 | 5 | . | .
CN(Cc1ccc(F)cc1)C(=O)c1cc(COc2ccc(-n3cncn3)cc2)on1 | . | 73* | 0 | -5 | 61 | 63
CC(C)Nc1nc(NCCOc2ccccc2Cl)c2sc(-c3ccccc3)cc2n1 | . | 48 | 1 | -1 | 18 | 14
COc1ccc(-n2nc(C(=O)NCC(=O)N3CCN(c4ccccc4F)CC3)c3ccccc3c2=O)cc1OC | 2 | 0 | 1 | -5 | . | .
Nc1nc2ccccc2cc1C(=O)NCCCCc1ccccc1 | . | 96* | . | . | 97* | 90*
NC(=S)N=Nc1c(O)n(CCCl)c2ccc(Cl)cc12 | 5 | 50 | -3 | -2 | 33 | 7
Cn1c(=O)c2[nH]c(SCC(=O)NCCc3ccc(F)cc3)nc2n(C)c1=O | . | . | . | 0 | . | .
COc1cc(/C=C2/SC(=Nc3ccc(O)cc3)NC2=O)cc(OC)c1O | 4 | 11 | -10 | 4 | . | .
CCCCNc1cc(C)nc(NCc2ccccc2)n1 | -2 | 83* | . | . | 94* | 84*
CCOC(=O)c1c(C)[nH]c(C(=O)OCC(=O)Nc2sccc2C(N)=O)c1C | 6 | 54 | 0 | 12 | 44 | 35
CCOC(=O)c1sc2nc(C)nc(NCc3ccccc3OC)c2c1C | -1 | -6 | 0 | 13 | . | .
COc1ccc2oc(C(=O)Nc3cccc(S(=O)(=O)N4CCOCC4)c3)c(C)c2c1 | . | -21 | 0 | 6 | . | .
Cc1cc(N2CCN(c3ccccc3)CC2)nc(-n2nc(C)cc2C)n1 | -2 | 82* | 3 | 2 | -13 | 12
O=C(CSc1nc2ccccc2c(=O)n1-c1ccc(F)cc1)Nc1ccc(N2CCOCC2)cc1 | 2 | -12 | 0 | -5 | . | .
OC(c1ccc(Cl)c(F)c1)c1ncc(-c2ccc(Cl)cc2)[nH]1 (stereo not given) | . | 68 | 0 | -4 | 86* | 66
COc1ccccc1OCCNS(=O)(=O)c1ccc2oc3ccccc3c2c1 | 0 | 51 | 0 | 4 | 62 | 68
CC(=O)Nc1ccc(S(=O)(=O)N2CCN=C2SCc2ccc([N+](=O)[O-])cc2)cc1 | 0 | 50 | 1 | 1 | 79* | 49
